The source of these data is the RNAGym collection of RNA variant scans (doi:10.1126/science.aae0568).

Variants at the floor of the assay were thinned out.

Sequences and labels used below:
B1: tRNA (parent)
chain: GUUCCGUUGGCGUAAUGGUAACGCGUCUCCCUCCUAAGGAGAAGACUGCGGGUUCGAGUCCCGUACGGAACG

In this series the parent is B1. Description: yeast fitness relative to wild type (ratio to wild type); higher = fitter; tRNA-Arg(CCU), competitive growth, 37 C, YPD. An outline of the steps: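 The tRNA-Arg(CCU) gene variants were made by chemical synthesis with a 3% per-site mutation rate at 69 sites and inserted at the native genomic locus of Saccharomyces cerevisiae. After pooling, the strains were competed in YPD at 37°C for 24 hours in six parallel replicates. Gene amplicons from the start population and each end population were read by 100-nucleotide paired-end sequencing, and Darwinian fitness relative to wild type was taken from genotype frequency changes. Genotypes needed ≥ 100 starting reads, and estimates < 0.5 were set to 0.5.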
Turning to GUUCCGUUGGCGUAAUGGUUACGCGCCUCCCUCCUAAGGAGAAGACCGCGGGUUCGAGUCCCGUACGGAACG [A20U U26C U47C], the yeast fitness was determined as 0.534.
For GUUCCGUUGGCGUAAUGGUAACGCGUCUUCCUCCUCAGGAGAAGACUGCGGGUUCAAGUCCCGUACGGAACG [C29U A36C G56A], the yeast fitness is at most 0.5.
Regarding GUUCCGUCGGCGUAAUGGUAUCGCGUCUCCCACCUAAGGAGAAGACUGCGGGUUGGAGUCCCGUACGGAACG [U8C A21U U32A C55G], the yeast fitness was 0.517.
For GUCCCGUUGGCGAAAUGGUAACGCGUCUCCCUCCUAAGGAGAAGACUGCGGGUUCGAGUCCCGUACGGAACG [U3C U13A] the value was 0.983; for GUUCCGUUCGCGUAAUGGUAACGCGUCUCGCUCCUAUGGAGAAGACAGCGGGUUCGAGUCCCGUACGGAACG [G9C C30G A37U U47A], at most 0.5.
With GUUCCGUUGGUGUAAUGGAAACGCGUCUCCCUUCUAAGGACAAGCCUGCGGGUUCGAGUCCCGUACGGAACG [C11U U19A C33U G41C A45C], the yeast fitness was at most 0.5.
With GUUCCGUUGGCGUAAUGGUAACGCGUCUCCCUCCUAAGGAGAAGACUAUGGGUUCGAGUCCCCUACGGAACG [G48A C49U G63C], the yeast fitness stood at 0.633.
As to GUUCCGUUGGUGGAAUGGAAAGGCAUCUCCCUCCUAAGGAGAAGACUGCGGGUUCGAGUCACGUACGGAACG [C11U U13G U19A C22G G25A C61A], the yeast fitness is at most 0.5.
With GUUCCGUUGGCGGAAUGGUAACGCGUCUCCCUCCUAAGGAGAAGAGUGCGGGUUCGAGUCCCGUACGGAACG [U13G C46G], the yeast fitness is 1.12.
For GUUCCGUUGGCGUAAUGAUAACGCCUCUCCCUCCUAAGGAGAAGACUGUGGGUUCGAGUCCCGUACGGAACG [G18A G25C C49U], the yeast fitness came out at 0.74.
In the case of GUUCCGUUGGCGUUAUGGUAACGCGUCUCCCUCCUAUGGAGAAGACAGCGGGUUCGAGUCCCGUACGGAACG [A14U A37U U47A], the yeast fitness is 0.632.
On to GUUCCGUUGGCGAAAUGGUAACGCGGAUCCCUCCUAAGCAGGAGACUGCGCGUUCGAGUCCCGUAUGGUACG [U13A U26G C27A G39C A42G G51C C66U A69U], for which the yeast fitness was at most 0.5.
In the case of GUUCCGUUGGCGUAAUGGUAACGCGUCUCCCUCCUAAGGAGAAGCCUGCGGGUUCGAGUCCCGUACGGAUCG [A45C A70U], the yeast fitness turned out to be 0.862.
On to GUUCCGUUGGCGUAAUGGUAACGCGUCUCCCUCCUAAGGAGCAGACCGCGGGUUCGACUCCCGUACGGAACG [A42C U47C G58C], for which the yeast fitness was found to be 0.644.
The value for GUUGCGUUGGCGUAAUGGUAACGCGUCUCCCUCCUAAGGAGAAGGCUGCGGGUUCGAGUCCCGUACGCAACG [C4G A45G G68C] was 0.567; that for GUUCCGCUGGCGUAUUGGUAACGCGUCUCCCUCCUAAGGAGAAGACUGCGGGUUCGAGUCCCGUACGGUACG [U7C A15U A69U] was 0.527; that for GUCCCGUUGGCGUAAUGGUAACGCGUCUCCCUCCUAAGGAGAAGACUGCGGGUUCGAGUCCCGUGCGCAACG [U3C A65G G68C] was 0.561.
Regarding GUUCCGUUGGCGUAAUACUAACGCGUCUCCCUCCUAAGCAGAAGACUGCGGGUUCGAGUCCCGUUCGGAACG [G17A G18C G39C A65U], the yeast fitness was at most 0.5.
For GUUCCGUAGGCGUAAUGGUUUCGCAUCUCCCUCCUAAGGAGAUGACUGCGGGUUCGAGUCCCGUACGGAACG [U8A A20U A21U G25A A43U], the yeast fitness was 0.584.
Turning to GUUGCGUUGGCGUAAUAGUAACGCGUCUCCCUCCUAAGGAGAAGACUGCGGGUUCCAGUGCCGUAUGGAACG [C4G G17A G56C C60G C66U], the yeast fitness is at most 0.5.
GUUCCGUUGGUGUAAUGGUAACGCGUCUCCCUCCUAAGGAGAAGACUGCGGGUUAGAGUCCCGUACGGAACG [C11U C55A]: the yeast fitness was 0.678.
GUUCCGUUGGCGUAAUGGUAACGCGUCUCCCUCCUACGGAGAAGACUGCGGGUUCCAGUCCCGUACGGAACG [A37C G56C]: the yeast fitness was determined as 0.6.
On to GUUCCGUUGGCGUAGUGGUAACGCGUCUCCCUCCUAAGGAGCAGAAUGCGGGUUCGAGUCCCGUACGGAACG [A15G A42C C46A], for which the yeast fitness is at most 0.5.
In the case of GUUCCGUUGGCGUAAUGGUGACACGUCUCCCUCCUAAAGAGAAGACUGCGGGUUCGAGUCCCGUACGGAACG [A20G G23A G38A], the yeast fitness is at most 0.5.
The value for GUUCCAUUGCCGUAAUGGUAACGCGUCUUCCUCCUAAGGAGAAGACUGCGGGUUCGAGUCAUGUUCGGCACG [G6A G10C C29U C61A C62U A65U A69C] was at most 0.5; that for GUUCCGUUGGCGUAACGGUUACGUGUCUCCCUCCUAAGGAGAAGACUGCGGGUUCGAGUCCCGUUCGGAACG [U16C A20U C24U A65U] was at most 0.5; that for GUUCCGUUGGCGUAAUGGUAACGCGCCUCCCUCCUAAGGAGGAGACUGCGGGUUCGAGUCCCGUACGGAACG [U26C A42G] was 1.08.
GUUACGUUGGCGUAAUGGUAACGCGUCUCCCUCCUAAGGAGUAGACUGCGGGUUCGAGUCCCGUACGGUACG [C4A A42U A69U]: the yeast fitness was determined as 0.625.
For GUUCCGUUGGCGUAAUAGUAACGCGUCUCCCUCCUAAGGAGAAGAGUGCGGGUCCGAGUCCCGUACGGAACG [G17A C46G U54C] the value was 0.562.
The value for GUUCCGUUGACGUAAUGGUAAGGCGUCUCCCUCCUAAGGAGAAGACUGCGGGUUCGAGUCCUGUACGGAACG [G10A C22G C62U] was at most 0.5.
For GUUCCGUUGGCGUAAUGGUAACGGGUCUCCGUCCUAAGGAGAAGACUGCGGGUUCGAGUCCCGUACGCAACG [C24G C31G G68C], the yeast fitness was at most 0.5.
Consider GUUCCGUUGACGUAAAGGUAACACGUCUCGCUCCUAAGGAGAAGACUGCGCGUUCGAGUCCCGUACGGAACG [G10A U16A G23A C30G G51C], for which the yeast fitness is at most 0.5.
GUUGCGUUGGCGUAAUGGUAACGGAUCUCCCUCCAAAGGAGAAGACUGCGCGUUCGAGUCCCGUACGGAACG [C4G C24G G25A U35A G51C]: the yeast fitness was at most 0.5.
As for GUUCCGUUGGCCUAAUGGUAACGCGUCUCCCGGCUAAGGAGAAGACUGCGGGUUCGAAUCCCGUACGGAACG [G12C U32G C33G G58A], the yeast fitness is at most 0.5.
GUUCCGUUGGAGUAAUGGUUAUGCGUCUCCCUCCUAAGGAGAAGACUGCGGGUUCGAGUCCCGUACGGAACG [C11A A20U C22U]: the yeast fitness came to 0.552.
The value for GUACUGUUGGCGUAAUGGUAACGCGUCUCCCUCCUAUGGAGAAGACUGCGGGUUCGAGUCCCGUACGGAACG [U3A C5U A37U] was at most 0.5.
Regarding GUUCCGUUGGCGUAAUGGUAGCGCGUCUCCCUCCUACGGAGAAGACUGCGGGUUCGCAUCCCGUACGGAACG [A21G A37C A57C G58A], the yeast fitness was at most 0.5.
